UPR CHOP act: activators of apoptotic CHOP UPR arm, primary screen, cell-based, CHO-CHOP luciferase reporter, luminescence, uHTS; 0.34% of 330,000 active; activation, % at 10 µM; UPR activation; percent of tunicamycin response over DMSO baseline;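 active = at 10 µM dose, activation of 40% or more, normalized to positive control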;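 also: 100% = tunicamycin at 10 µg/mL and 0% = DMSO alone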
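Test system: CHO CHOP reporter cells. Input: 500 CHO-CHOP cells per well. Medium: F12 with 10% FBS. Technique: luciferase luminescence. Measure: percent activation relative to tunicamycin control. Dosing: 10 µM compound, 0.5% DMSO. Timing: 16-18 h cell attachment, then 6 h compound exposure, 37 °C.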
MC4R ag barr: MC4R agonists recruiting beta-arrestin, primary screen, cell-based, luminescence, agonist arm of biased-ligand search | U2OS MC4R beta-arrestin complementation; percent of melanotan II response, DMSO zero | Melanocortin receptor 4 (Homo sapiens), P32245 | activation, % at 8.9 µM | 0.98% of 360,000 active | AID 540308, 2011;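 active = activation above a per-plate cutoff, the mean activation of sample wells on that plate plus 3 SD, cut at about 8% in these data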
UPR XBP1 act: activators of adaptive XBP1 UPR arm, primary screen, cell-based, CHO-XBP1 luciferase reporter, luminescence, uHTS. IRE1-XBP1 UPR activation; percent of tunicamycin response, DMSO as zero. activation, % at 20 µM. 0.33% of 330,000 active. AID 463104, 2010;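 active = versus positive control, 20 µM dose yields 30% or more activation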;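 also: 100% = tunicamycin at 10 µg/mL and 0% = DMSO only wells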
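Material: IRE1-XBP1 luciferase reporter CHO line / Quantity: one thousand reporter cells per well / Buffer or medium: F12 with 10% serum / Compound: 20 µM single concentration, DMSO 1% / Times: 6 h treatment, 37 °C / Detection: Steady-Glo luciferase glow luminescence, 10 min after reagent addition / Benchmarks: tunicamycin high, DMSO low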
MC4R antag cAMP: MC4R antagonists of cAMP signaling, primary screen, cell-based, TR-FRET, antagonist arm of biased-ligand search; 0.48% of 360,000 active; AID 540295, 2011; MC4R-expressing cells, MTII-stimulated cAMP, LANCE TR-FRET; inhibition, % at 6.5 µM;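 active = inhibition above its plate's cutoff, the mean of tested wells on that plate plus 3 SD, cut at about 29% in these data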;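 also: 0% = Melanotan II alone and 100% = Melanotan II plus saturating MCL0020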
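Material: human MC4R-expressing U2OS cells. Probe or stimulus: Melanotan II challenge. Dosing: 6.5 µM single dose. Times: 30-min compound, 1-h challenge, 1-h detection, room temperature. Technique: TR-FRET with Eu-cAMP and labeled anti-cAMP, 671 nm. Replication: singlicate.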
Bfl-1 A1 inh: caspase 3/7 activation in MEF A1-2A-BIM cells, primary screen, A1 inhibitor project, cell-based, luminescence, HTS | Caspase-Glo 3/7 luminescence, 3 h; percent of clofoctol response, vehicle zero | caspase activation, % (concentration not given with the values) | 0.066% of 330,000 active | AID 2462, 2010;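 active = over half of replicate activation scores above 10%, or exactly half above 10 with the replicate mean above 10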
MC4R barr conf: MC4R beta-arrestin agonists, retest, confirmation, cell-based, luminescence, U2OS; shares compounds with MC4R ag barr; U2OS MC4R beta-arrestin recruitment; scaled DMSO 0%, Melanotan II 100%; activation, % at 8.9 µM; 31% of 2,400 active; AID 602192, 2012;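 active = mean activation across replicates above the hit cutoff set in the earlier primary screen, cut at about 8% in these data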
MOR-DOR barr ag: agonists of MOR-DOR heterodimerization, counter-screen for MC4R biased agonist project, cell-based, luminescence | U2OS PathHunter beta-arrestin, beta-gal luminescence; percent of deltorphin B response, DMSO zero | 5.8% of 2,400 active | activation, % at 9.2 µM | shares compounds with MC4R ag barr | AID 602194, 2012;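 active = mean activation across replicates exceeds the hit threshold derived in the earlier primary screen, cut at about 18% in these data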;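 also: 100% = deltorphin B at 0.9 µM final and 0% = DMSO alone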
Target sequence (P35372 whole entry, looked up): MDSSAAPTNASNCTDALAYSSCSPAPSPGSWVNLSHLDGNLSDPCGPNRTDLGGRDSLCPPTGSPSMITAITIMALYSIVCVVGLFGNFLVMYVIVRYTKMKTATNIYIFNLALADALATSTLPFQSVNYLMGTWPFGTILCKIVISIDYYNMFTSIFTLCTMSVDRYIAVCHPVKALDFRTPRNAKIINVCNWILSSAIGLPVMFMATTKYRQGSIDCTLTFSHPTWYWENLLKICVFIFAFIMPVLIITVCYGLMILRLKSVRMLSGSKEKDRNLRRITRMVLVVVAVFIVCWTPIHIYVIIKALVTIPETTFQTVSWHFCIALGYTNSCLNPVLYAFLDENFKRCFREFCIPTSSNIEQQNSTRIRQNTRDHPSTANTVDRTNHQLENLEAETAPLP
Target sequence (P41143 whole entry, looked up): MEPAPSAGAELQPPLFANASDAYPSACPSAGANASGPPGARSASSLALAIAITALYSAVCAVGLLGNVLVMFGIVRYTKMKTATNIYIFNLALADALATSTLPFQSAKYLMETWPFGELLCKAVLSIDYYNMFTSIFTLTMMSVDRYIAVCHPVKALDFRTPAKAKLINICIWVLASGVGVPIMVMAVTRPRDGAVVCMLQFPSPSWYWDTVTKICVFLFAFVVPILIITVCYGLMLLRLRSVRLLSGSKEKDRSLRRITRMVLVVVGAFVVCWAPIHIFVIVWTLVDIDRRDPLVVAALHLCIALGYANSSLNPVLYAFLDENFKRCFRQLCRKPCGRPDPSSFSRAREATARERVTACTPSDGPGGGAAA
Active calls of the source: *; nt = not tested or not shown. An excerpt weighted towards active compounds, which were near 2% of everything screened.

SMILES | UPR CHOP act | MC4R ag barr | UPR XBP1 act | MC4R antag cAMP | Bfl-1 A1 inh | MC4R barr conf | MOR-DOR barr ag
Cc1ccc(F)cc1C(=O)N1CCCCC1c1cc(C(=O)Nc2cccc(C#N)c2)no1 (centres undefined) | nt | -1 | nt | 2 | nt | nt | nt
COc1ccc(-c2nn(C)c(=O)c3ccccc23)cc1NC(=O)COc1ccc(C)cc1 | 3 | 21* | -4 | -2 | 0 | 6 | 4
OC(CNCCc1ccc(C(F)(F)F)cc1)COC(c1ccccc1)c1ccccc1 (centres undefined) | 0 | 36* | -2 | 6 | 2 | 22* | 13
COc1ccc2oc(C(=O)OCC(=O)Nc3ccccc3OC)c(C)c2c1 | -1 | 14* | -5 | -6 | 0 | 4 | 4
CC1CCN(S(=O)(=O)c2cc(C(=O)N3CCN(c4ccccc4)CC3)ccc2Br)CC1 | nt | -2 | nt | 1 | nt | nt | nt
O=S(=O)(NCC1CCCO1)c1ccc(S(=O)(=O)N(Cc2ccc(F)cc2)C2CCCCC2)cc1 (centres undefined) | -1 | 10* | 2 | 18 | 0 | 2 | 6
O=C(Nc1ccc(Cl)cc1)C1C2CCC3C(CCC21)C3(Cl)Cl (centres undefined) | nt | 8 | nt | 4 | nt | nt | nt
CCc1nc(N)c(C#N)c(-c2ccco2)c1C | -1 | -3 | 0 | -8 | 1 | nt | nt
COc1cc2ccccc2cc1C(=O)OCc1nc2ccsc2c(=O)[nH]1 | 1 | 15* | 2 | 4 | 0 | 4 | 6
Cc1onc(-c2ccccc2Cl)c1C(=O)NC(=S)NCC(=O)c1ccccc1 | 4 | 19* | 4 | 3 | -1 | 4 | 5
Cc1ccc(-n2nc3c4c(cccc4c2=O)-c2ccccc2-3)cc1 | 0 | 21* | 6 | 8 | 0 | 10* | 6
CCC(=O)NC(Nc1sc2c(c1C(=O)OC)CCCC2)(C(F)(F)F)C(F)(F)F | 6 | 15* | 2 | 9 | -1 | -1 | 5
Fc1cccc(Nc2nc(-c3ccncc3)nc3ccccc23)c1 | 3 | 12* | 8 | 27 | 0 | 1 | 6
COc1ccc(OC)c(NC(=S)NC(=O)c2ccc(Br)o2)c1 | 3 | 11* | 6 | 12 | 0 | 3 | 19*
O=C(Nc1cccc(O)c1)c1cc2nc(-c3ccccc3)cc(-c3ccccc3)n2n1 | 5 | 12* | 5 | 16 | 1 | 8 | 5
Cc1ccc(C(=O)NCCc2cc3ccc(C)c(C)c3[nH]c2=O)cc1[N+](=O)[O-] | 0 | 9.6* | 0 | 7 | 1 | 1 | 3
CC(=O)NC(c1ccccc1)c1nc(-c2cccs2)cs1 (centres undefined) | nt | -1 | nt | 5 | nt | nt | nt
COc1ccc(S(=O)(=O)N2CCN(CC(=O)NC(C)c3cccs3)CC2)cc1 (centres undefined) | nt | -3 | nt | 13 | nt | nt | nt
c1ccc(Nc2nc(-c3ccccc3)nc3ccccc23)cc1 | 1 | 1 | 0 | 1 | 1 | nt | nt
Nc1nc(SCc2ccccc2Cl)nc2nc3c(cc12)CCCC3 | 0 | 3 | 0 | 9 | 0 | nt | nt
Cc1ccc(N(C(=O)C(F)(F)F)C(C(=O)NC2CCCCC2)c2cccs2)cc1C (centres undefined) | -3 | -1 | -1 | 4 | 0 | nt | nt
COc1ccc([C@H]2C[C@@H](O)[C@H](n3cc(-c4ccc(F)cc4)nn3)CN2C(=O)C2CCCCC2)cc1 | nt | 1 | nt | 0 | nt | nt | nt
O=C(Nc1ccccc1Cl)C1C(c2ccccc2)C1(Cl)Cl (centres undefined) | 0 | 4 | -3 | 4 | 0 | nt | nt
Cc1ccc(SCC(=O)NC(=O)Nc2ccc3c(c2)OCCO3)cc1C | -1 | 15* | -1 | 5 | 0 | 5 | 5
COc1ccc(C(=O)OCC(=O)c2ccc(C3CCCCC3)cc2)cc1 | -1 | -1 | 0 | -2 | -1 | nt | nt
SMILES | UPR CHOP act | MC4R ag barr | UPR XBP1 act | MC4R antag cAMP | Bfl-1 A1 inh | MC4R barr conf | MOR-DOR barr ag
C[C@@H]1CN([C@@H](C)CO)C(=O)c2cc(Br)cnc2O[C@H]1CN(C)C(=O)CN1CCOCC1 | nt | 0 | nt | 7 | nt | nt | nt
CC(C)CNc1ncnc2c1ncn2[C@H]1CN(C2CCCC2)C[C@@H](CO)O1 | nt | -1 | nt | 0 | nt | nt | nt
Cc1cccc(OCc2nnc(SCC(=O)N3CCCC3)o2)c1 | 1 | 5 | -2 | 5 | 0 | nt | nt
Cc1ccc(NC(=O)c2ncn(CCCN3CCN(Cc4cccc5ccccc45)CC3)n2)cc1C | nt | 16* | nt | 6 | nt | 26* | 9
Cn1nnc2cc(NC(=O)Nc3ccccc3F)ccc21 | nt | 0 | nt | 9 | nt | nt | nt
COc1cccc(CN2CCC2(C)C(=O)Nc2cccc(Oc3ccccc3)c2)c1F (centres undefined) | nt | -2 | nt | -2 | nt | nt | nt
O=C1/C(=C/c2cccc([N+](=O)[O-])c2)CSc2ccc(Cl)cc21 | 1 | 11* | 7 | 5 | 0 | -1 | 2
Cc1ccc(C)c(OCCC(=O)OCC(=O)NC(=O)NC2CCCC2)c1 | -1 | 14* | -3 | 8 | 1 | 3 | 8
O=C(COc1ccc2ccccc2c1)Nc1ccc2c3c(cccc13)CC2 | -1 | 34* | 0 | -6 | 0 | 7 | 4
Cc1ccc2nc(/C(C#N)=C/c3ccccc3C(=O)O)[nH]c2c1 | 0 | 0 | -4 | -4 | 0 | nt | nt
CCOc1ccc(NC(=O)OCCN2CCN(CCc3ccccc3)C(C)C2)cc1 (centres undefined) | nt | -1 | nt | 2 | nt | nt | nt
NC(=O)c1ccsc1NC(=O)COC(=O)/C=C/c1ccc([N+](=O)[O-])cc1 | 2 | -1 | 2 | 3 | 0 | nt | nt
CCc1ccc(-n2c(=S)sc3c(=O)[nH]c(SCC(=O)NC4CCCCC4)nc32)cc1 | nt | 1 | nt | 4 | nt | nt | nt
Cn1c(=O)c2c(SCc3cccc(C(F)(F)F)c3)nc(-c3ccco3)nc2n(C)c1=O | 6 | -2 | 20 | 3 | 0 | nt | nt
COc1cnc(-c2cccc(C(F)(F)F)c2)c(NC(=O)c2cc3ccccc3s2)n1 | nt | 2 | nt | -2 | nt | nt | nt
CCCCCCCCCCCCCCCCn1cc[n+](C)c1 | 23 | 15* | 3 | 16 | 0 | 30* | 8
CCCCCCOc1ccc(/C(C)=N/NC2=NCCN2)cc1 | 7 | 11* | 13 | 2 | 0 | 29* | 12
